The text below walks through data of PubChem BioAssay AID2520 (Sanford-Burnham Center for Chemical Genomics, 2010).

Screen size: about 330,000 compounds; about 350 (0.11%) were called active.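 The calls were made as follows: active = activation more than six SD over the plate average, tested at 20 µM; inactive = the rest.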 This excerpt belongs to a sample that is enriched for actives.

Sequence of Apelin receptor (Homo sapiens) (P35414 whole entry, looked up): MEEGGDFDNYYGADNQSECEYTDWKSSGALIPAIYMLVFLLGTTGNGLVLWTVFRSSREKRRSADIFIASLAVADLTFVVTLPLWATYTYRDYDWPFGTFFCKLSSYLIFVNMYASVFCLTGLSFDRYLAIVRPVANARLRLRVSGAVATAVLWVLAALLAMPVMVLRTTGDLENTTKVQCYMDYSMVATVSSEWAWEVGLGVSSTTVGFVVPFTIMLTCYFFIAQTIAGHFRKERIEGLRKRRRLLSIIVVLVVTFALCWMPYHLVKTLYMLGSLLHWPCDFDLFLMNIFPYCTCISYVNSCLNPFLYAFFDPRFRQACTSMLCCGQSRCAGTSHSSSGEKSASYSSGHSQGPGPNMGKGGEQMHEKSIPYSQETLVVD

The target in this assay is Apelin receptor (Homo sapiens) (UniProt P35414). The assay is described as follows: agonists of human apelin receptor APJ, primary screen, CHO-K1 cells, PathHunter beta-arrestin, luminescence (AID 2520).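 Also: 0% = DMSO alone and 100% = apelin-13 at 10 nM.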 The following applies: at 20 µM, stronger effect = higher value, 0% DMSO wells, 100% apelin. The method, boiled down:
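Assay system: CHO-K1 APJ beta-arrestin complementation cell line / Compound: single test compound dose, 20 µM final, 1% DMSO / Times: overnight seeding, 90 min compound at 25 °C, 1 h detection / Technique: beta-gal luminescence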
For `CN(C)c1nc2n(c(=O)n1)CCO2`, the activation is -2.79% (inactive).

`COc1ccc(C)cc1NC(=O)CSc1nnc(CC(=O)Nc2ccccc2F)n1C`: the activation was -3.35% (inactive).

For the compound `CSc1nccc(NC(=O)c2ccc(C(C)(C)C)cc2)n1`, the activation was 1.31% (inactive).

In the case of `Cc1ccccc1/[N+]([O-])=C/c1ccncc1`, the activation is 1.01% (inactive).

Turning to `CC(=O)c1ccc(OCC(O)CN2CCN(S(=O)(=O)c3cccc(Br)c3)CC2)cc1` (stereo not given), the activation is -1.5% (inactive).

As for `CC1(c2ccccc2)NC(=O)N(CC(=O)Nc2cc(Cl)ccc2N2CCOCC2)C1=O` (stereo not given), the activation is -3.1% (inactive).

With `O=C(NC1CCCC1)C(NS(=O)(=O)c1ccc(Br)s1)c1ccccc1` (stereo not given), the activation is 1.83% (inactive).

Regarding `Cc1ccc(S(=O)(=O)NCc2nc3ccccc3c(=O)n2N)cc1`, the activation was -0.607% (inactive).

With `Cc1cc(C(=O)NCCc2ccc(Cl)cc2)c(C)o1`, the activation was 7.66% (inactive).

With `CN1C(=O)c2ccccc2C(C(=O)NCCCN2CCCC2)C1c1c[nH]c2ccccc12` (stereo not given), the activation was -1.97% (inactive).

Consider `COc1cccc(N(CC(=O)NC2CCCC2)C(=O)Cn2nnc(-c3ccc(C)cc3)n2)c1`, for which the activation was 0.507% (inactive).

With `COc1ccc(C(=O)O/N=C(\N)Cc2ccc(Cl)cc2Cl)cc1OC`, the activation is 11.8% (active).

With `O=C(O)Cc1ccc(NC(=O)C2CCCCC2C(=O)O)cc1` (stereo not given), the activation was -3.2% (inactive).

For `CCCS(=O)(=O)N1CCN=C1SCc1cccc(F)c1`, the activation was 2.13% (inactive).

On to `CCOC(=O)CSc1nnc(NC(=O)C2CC(=O)N(c3ccc(F)cc3)C2)s1` (stereo not given), for which the activation is -4.52% (inactive).

Take `NC(=O)CN1CCCC1c1ccc2c(c1)OCCO2` (stereo not given): the activation was 0.777% (inactive).

In the case of `CCC(C)(C)C1CCC(=NNC(=O)c2ccc(Br)o2)CC1` (stereo not given), the activation was 19.8% (active).

Regarding `O=C(CCCn1c(=O)c2sccc2n(CC(=O)NCC2CCCO2)c1=O)NCc1ccco1` (stereo not given), the activation was -4.48% (inactive).

Take `COc1ccc(CNS(=O)(=O)c2cc(-c3cc(C)no3)ccc2C(C)C)cc1`: the activation was 0.556% (inactive).

`CC(C)(C)n1nnc(CCc2nnn(C(C)(C)C)n2)n1`: the activation was -4.6% (inactive).

As for `O=C(Nc1nnc(C2CC2)s1)C1=NN(C2CCS(=O)(=O)C2)C(=O)CC1` (stereo not given), the activation is -2.11% (inactive).

Consider `O=C(COC(=O)C12CC3CC(CC(O)(C3)C1)C2)NC12CC3CC(CC(C3)C1)C2`, for which the activation is -1.34% (inactive).

On to `CCOc1cc2[nH]c(=S)n(CCN3CCCCC3C)c(=O)c2cc1OCC` (stereo not given), for which the activation was 7.97% (inactive).

With `CN(C)S(=O)(=O)c1ccc(N/C=C(\[N+](=O)[O-])S(=O)(=O)c2ccccc2)cc1`, the activation is -4.82% (inactive).

Regarding `Fc1ccc(CNCc2ccc(Br)cc2)cc1`, the activation is -1.03% (inactive).

`CCc1ccc(N2CC(C(=O)NC3=NCCS3)CC2=O)cc1` (stereo not given): the activation is 10.1% (inactive).

Consider `CSc1ncc(C(=O)Nc2ccc(C)cc2C)c(C)n1`, for which the activation was -0.333% (inactive).

Regarding `Cc1c(CCC(=O)O)c(=O)oc2cc3occ(-c4ccccc4)c3cc12`, the activation was -2.13% (inactive).

On to `Cc1cc(NS(=O)(=O)c2ccc(NC(=O)c3cccnc3)cc2)nc(C)n1`, for which the activation is 1.41% (inactive).

Take `Cc1ccc(NS(=O)(=O)c2ccc(-c3ccc(=O)[nH]n3)o2)c(C)c1`: the activation was 2.4% (inactive).

On to `Brc1ccc(CN2CC[C@H]3C=CCc4cccc(c43)C2)cc1`, for which the activation is -1.27% (inactive).

With `CC(=O)Nc1ccc(NC(=O)C(C)n2c3ccccc3c3nc(=O)cc(C)n32)cc1` (stereo not given), the activation is -3.18% (inactive).

For `Cc1ccccc1-n1nnc2c(=O)oc3ccccc3c21`, the activation was 10.2% (active).

As to `O=C(C1CC(=O)N(C2CCCC2)C1)N1CCN(c2cccc(C(F)(F)F)c2)CC1` (stereo not given), the activation is 5.77% (inactive).

Regarding `CN(CCc1ccccn1)C(=O)c1ccc(OC2CCN(Cc3ccccn3)CC2)cc1`, the activation was -8.78% (inactive).

Consider `CC(=O)N1CCCc2cc(S(=O)(=O)N3CCCC(C(=O)N4CCN(c5cccc(Cl)c5)CC4)C3)ccc21` (stereo not given), for which the activation is 19.6% (active).

As to `CN1CCN(c2ncc3c(n2)CC(c2ccccc2F)CC3=O)CC1` (stereo not given), the activation is -2.83% (inactive).

In the case of `CN1CCN(CC#CCC2(O)c3ccccc3-c3ccccc32)CC1`, the activation was -0.677% (inactive).

`O=C(c1ccccc1)N1CCN(C(=O)c2cc3nc(-c4ccccc4)cc(C(F)(F)F)n3n2)CC1`: the activation was -0.488% (inactive).

With `COC(=O)c1ccc(C)c(NC(=O)C2CC(=O)N(C3CCCC(C)C3C)C2)c1` (stereo not given), the activation was -2.02% (inactive).

As for `Cc1nn(C)cc1N1C(=O)c2cccc3c(N)ccc(c23)C1=O`, the activation was -0.917% (inactive).

Regarding `CC(=O)N1CCCc2cc(S(=O)(=O)N3CCCC(C(=O)NCc4ccc(Cl)cc4)C3)ccc21` (stereo not given), the activation was -0.0955% (inactive).

On to `CCCCn1nnnc1NCc1cc(OC)c(OC)c(OC)c1`, for which the activation was -4.13% (inactive).

Turning to `CC(=O)NCC(=O)N1CCC(n2nccc2NC(=O)CCCc2ccccc2)CC1`, the activation was -2.51% (inactive).

For the compound `CCN(CC)CCNc1nc(-c2ccc(OC(F)F)cc2)c(C)s1`, the activation is -1.98% (inactive).

Take `COc1ccc(C/C(N)=N/OC(=O)c2ccco2)cc1OC`: the activation was 6.23% (inactive).

On to `Cc1cc(C)nc(SCc2nnc(SCC(=O)Nc3ncc(C)s3)n2Cc2ccco2)n1`, for which the activation is -3.79% (inactive).

Turning to `O=C1C=CC(=O)N1c1ccc(N2CCCCC2)cc1`, the activation was -5.18% (inactive).

`Cc1ccnc(SCCn2c(N(C)Cc3ccccc3)nc3c2c(=O)n(C)c(=O)n3C)n1`: the activation is -0.694% (inactive).

In the case of `CCc1ccccc1NC(=O)CN(C)C(=O)COc1ccc(C)nc1[N+](=O)[O-]`, the activation is -1.82% (inactive).

Consider `O=C(CSc1nc(Nc2ccccc2)nc(N2CCOCC2)n1)Nc1cc(Cl)ccc1O`, for which the activation was 40.8% (active).

`COc1ccc(N(CCC#N)S(=O)(=O)c2ccc(Cl)cc2)cc1`: the activation was -5.53% (inactive).

Regarding `CCCCNC(=O)c1ccccc1NC(=O)C1=C(C)OCCS1`, the activation is 0.515% (inactive).

Regarding `CCCCc1cc(=O)oc2c(C)c(OCC(=O)N3CCC(C(N)=O)CC3)ccc12`, the activation is -4.2% (inactive).

For `O=C1NC(c2ccccc2)=NC1(Nc1ccccn1)C(F)(F)F` (stereo not given), the activation was 1.8% (inactive).

Regarding `Cn1ccnc1-c1nnn(-c2ccc(F)cc2)n1`, the activation is -4.89% (inactive).

As for `Cc1ccc2nc(-c3ccc(NC(=O)c4cccnc4)cc3)oc2c1`, the activation is 14.6% (active).

On to `Cc1n[nH]c(=O)n1-c1ccc(Oc2ccccc2)cc1`, for which the activation is -4.14% (inactive).

For `COCCCNC(=S)N(CCN(C)C)Cc1cc2cc3c(cc2[nH]c1=O)OCCO3`, the activation is -4.21% (inactive).

On to `O=C(c1cnn2ccccc12)N1CCc2ccccc21`, for which the activation is -0.0654% (inactive).

Consider `Cc1ccc(C)c(NC(=O)NNC(=O)c2ccc3ccccc3c2O)c1`, for which the activation was 10% (inactive).

As for `Cn1c(=O)cc(OCCCC(=O)N2CCN(c3ccccn3)CC2)c2ccccc21`, the activation is -3.56% (inactive).

With `CCc1ccc2c(c1)cc(CN(C(=S)Nc1ccccc1Cl)C1CC1)c1nnnn12`, the activation is 4.19% (inactive).

`CCCCCCCCCCCCC(NC(C)=O)(C(=O)OCC)C(=O)OCC`: the activation is -3.1% (inactive).

Take `N#Cc1cccc(NC(=O)COC(=O)c2ccccc2C(=O)c2ccc(Cl)c([N+](=O)[O-])c2)c1`: the activation was -0.51% (inactive).

As to `CN(C)/C=C(\C#N)C(=O)c1cccnc1Oc1cccc(F)c1`, the activation was -4.09% (inactive).

With `Cc1[nH]c(C)c(S(=O)(=O)N2CCN(c3cccc(C(F)(F)F)c3)CC2)c1C(=O)N1CCCC1`, the activation is 0.662% (inactive).

Turning to `CN(C)N1C(N)=C(C#N)C(c2ccc(Br)cc2)C2=C1CCCC2=O` (stereo not given), the activation was 0.53% (inactive).

Consider `COC(=O)Cc1cnc(NC(=O)CSc2nc(C(C)C)cc(=O)[nH]2)s1`, for which the activation is -1.9% (inactive).

With `COC(=O)c1ccc(NC(=O)CSc2nnc(C3CC3)n2C)cc1`, the activation is -3.11% (inactive).

With `O=C(CCS(=O)(=O)c1ccc2c(c1)NC(=O)CS2)NCc1ccccc1Cl`, the activation was 0.174% (inactive).

For the compound `Cc1ccc(S(=O)(=O)N(C)C)cc1NC(=O)/C=C/c1cccs1`, the activation was 2.48% (inactive).

As to `CN1CCC(=O)N([C@H](CO)Cc2ccccc2)CC1`, the activation was -1.16% (inactive).

Consider `CCCc1nc(N2CCN(C)CC2)c2sc(=S)n(-c3ccccc3)c2n1`, for which the activation was -2.45% (inactive).

On to `COc1ccc2c(c1)N(C)/C(=C1/SC(=S)N(NC(C)=O)C1=O)S2`, for which the activation was -1.51% (inactive).

In the case of `CC(NC(=O)c1ccc(Cl)cc1)C(=O)N1CCCCC1` (stereo not given), the activation was 0.246% (inactive).

For `Cc1cccc2cc(CN(Cc3cccs3)C(=S)NCc3ccco3)c(=O)[nH]c12`, the activation is -1.92% (inactive).

With `COCCn1nnnc1CN1CCC(NC(=O)Nc2cccc(OC)c2)CC1`, the activation was -0.645% (inactive).

As for `CCOc1ccc(/C=C/C(=O)N(CC)CC(=O)NCc2cccs2)cc1OC`, the activation is 8.54% (inactive).

Consider `CCOC(=O)C1=C(CC)OC(N)=C(C#N)C1c1ccc(F)cc1F` (stereo not given), for which the activation was -3.78% (inactive).

Take `CC(C)NC(=O)Nc1cccc2c1O[C@@H](CN(C)S(=O)(=O)c1ccc(F)cc1)[C@@H](C)CN([C@H](C)CO)C2=O`: the activation is -0.163% (inactive).

In the case of `CC1=C(C/C=C(\C)CCCC(C)CCCC(C)CCCC(C)C)C(=O)c2ccccc2C1=O` (stereo not given), the activation is 16.4% (inactive).

In the case of `CCc1ccc(CN2C(=O)c3ccccc3C2C(=O)NCC2CCCO2)cc1` (stereo not given), the activation was 1.09% (inactive).

On to `COc1cccc(CSc2nc3nc(C)cc(C)n3n2)c1`, for which the activation was -1.45% (inactive).

Take `O=C(N/N=C\C1CC=CCC1)c1ccc(Br)o1` (stereo not given): the activation is 8.95% (inactive).

For `CCOc1ccc(CN2CCN(Cc3ccon3)CC2CCO)cc1` (stereo not given), the activation is -0.588% (inactive).

In the case of `O=Cc1ccc(OCc2cn3ccccc3n2)cc1`, the activation was -1.42% (inactive).

`Cc1ccsc1C(=O)OCC(=O)Nc1cccc(F)c1`: the activation was -4.87% (inactive).

Turning to `COc1cccc2c(O)cc(=O)n(C)c12`, the activation is -2.86% (inactive).

For the compound `CC1CCN(C(=O)c2ccc(S(=O)(=O)Cc3cc(F)ccc3F)c([N+](=O)[O-])c2)CC1`, the activation was 1.51% (inactive).
